Measured values taken from ChEMBL document CHEMBL3259782, “Synthesis and biological evaluation of chalcones as potential antileishmanial agents” (Eur J Med Chem, 2014).

Key:
Leishmania donovani [1] = test: Antipromastigote activity against Leishmania donovani MHOM/IN/80/Dd8 expressing luciferase firefly reporter gene at 25 uM after 96 hrs by luminescence assay; conditions: MHOM/IN/80/Dd8, 96 h
[2] = Cytotoxicity against African green monkey Vero cells assessed as cell viability after 72 hrs by MTT assay; assay type: cell-based; conditions: chlorocebus sabaeus
Procedure, shortened: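 Vero cells at 1 x 10^5/mL were exposed to 7 concentrations from 400 µM at 37 °C in CO2 for 72 h. MTT (5 mg/mL in PBS) was then added for 2 h at 37°C. Formazan was dissolved in DMSO and absorbance read at 540 nm. CC50 was estimated and averaged over at least duplicates.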

Leishmania donovani [3] = test: Antiamastigote activity against amastigote stage of Leishmania donovani MHOM/IN/80/Dd8 expressing luciferase firefly reporter gene infected in mouse J774A1 cells after 72 hrs by luminescence assay; assay type: functional, organism-based; conditions: MHOM/IN/80/Dd8, J774.A1, 72 h
Procedure, shortened: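 J-774A.1 macrophages were seeded at 4 x 10^4/mL in RPMI-1640 with 10% heat-inactivated FCS at 37 °C, 5% CO2. After 24 h they were infected with stationary-phase luciferase-expressing promastigotes at 4 x 10^5/mL. Uninternalized parasites were washed off after 24 h. Compounds were tested at 7 dilutions from 40 µM for 72 h. Luminescence was read with Steady Glo. IC50 came from four-parameter Hill fitting, averaged over at least duplicates.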

[4] = (§1) Selectivity index, ratio of CC50 for African green monkey Vero cells to IC50 for promastigote stage of Leishmania donovani MHOM/IN/80/Dd8; assay type: functional; conditions: in the assay text read “amastigote stage” for “promastigote stage”
Procedure, shortened: (§2)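 SI was calculated as Vero CC50 (MTT, 72 h) divided by IC50 against intracellular amastigotes in J-774A.1 cells (luciferase luminescence, 72 h).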

Leishmania donovani [5] = test: Antileishmanial activity against Leishmania donovani MHOM/IN/80/Dd8 infected in golden hamster assessed as inhibition of amastigotes multiplication at 30 mg/kg, po for 5 days treatment started 15 days after infection measured on day 7; assay type: functional
Procedure, shortened: (§3)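 Golden hamsters of both sexes were infected intracardially with 1 x 10^7 amastigotes. A pre-treatment splenic biopsy was taken after 15 days, and only animals with +1 grade infection (5-10 amastigotes/100 spleen cell nuclei) were used, five per compound. Dosing began 2 days after that biopsy and ran on consecutive days. Splenic biopsy on day 7 after the last dose was Giemsa-stained. PI = 100-[(ANAT x 100)/(INAT x TIUC)].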

Leishmania donovani [6] = test: Antileishmanial activity against Leishmania donovani MHOM/IN/80/Dd8 infected in golden hamster assessed as inhibition of amastigotes multiplication at 50 mg/kg, ip for 5 days treatment started 15 days after infection measured on day 7; assay type: functional; conditions: MHOM/IN/80/Dd8, ip, route intraperitoneal
Procedure, shortened: as §3

Vero = test: as §1; assay type: functional; conditions: in the assay text read “amastigote stage” for “promastigote stage”
Procedure, shortened: as §2

Leishmania donovani [7] = test: Antileishmanial activity against Leishmania donovani MHOM/IN/80/Dd8 infected in golden hamster assessed as inhibition of amastigotes multiplication at 40 mg/kg, ip for 5 days treatment started 15 days after infection measured on day 7; assay type: functional, organism-based; set-up: dose 40 mg/kg
Procedure, shortened: as §3

Leishmania donovani [8] = test: Antileishmanial activity against Leishmania donovani MHOM/IN/80/Dd8 infected in golden hamster assessed as inhibition of amastigotes multiplication at 100 mg/kg, ip for 5 days treatment started 15 days after infection measured on day 7; assay type: functional; conditions: MHOM/IN/80/Dd8, ip, route intraperitoneal
Procedure, shortened: as §3

Leishmania donovani [9] = test: Antileishmanial activity against Leishmania donovani MHOM/IN/80/Dd8 infected in golden hamster assessed as inhibition of amastigotes multiplication at 50 mg/kg, ip for 10 days treatment started 15 days after infection measured on day 7; assay type: functional; conditions: MHOM/IN/80/Dd8, ip, route intraperitoneal
Procedure, shortened: as §3

| Compound | IC50 (Leishmania donovani [3]) [µM] | inhibition at 25 µM (Leishmania donovani [1]) [%] | CC50 at 72 h [2] [µM] | Ratio CC50/IC50 [4] | other results |
| --- | --- | --- | --- | --- | --- |
| CC1(C)C=Cc2c(ccc(C(=O)/C=C/c3cnc4ccccc4c3)c2O)O1 | – | 62.2 | – | – | – |
| CC1(C)C=Cc2c(ccc(C(=O)/C=C/c3ccc(Cl)cc3)c2O)O1 | 17.9 | 99.9 | 92.2 | 5.1 | – |
| CCCCCCCCCCCCCCCCOP(=O)([O-])OCC[N+](C)(C)C [MILTEFOSINE] | – | 100 | – | 6.2 | inhibition in vivo at 30 mg/kg (Leishmania donovani [5]): 98.5% |
| CC1(C)C=Cc2c(ccc(C(=O)/C=C/c3ccc(OCCN4CCCCC4)cc3)c2O)O1 | 17.7 | 100 | > 400 | >22.6 | – |
| CCOc1cc(/C=C/C(=O)c2ccc3c(c2O)C=CC(C)(C)O3)ccc1F | 12.1 | 99.9 | 185 | 15.3 | – |
| CC1(C)C=Cc2c(ccc(C(=O)/C=C/c3ccc([N+](=O)[O-])cc3)c2O)O1 | 5.2 | 97.4 | 106 | 20.4 | – |
| Cc1ccc2nc(Cl)c(/C=C/C(=O)c3ccc4c(c3O)C=CC(C)(C)O4)cc2c1 | 5.3 | 99.8 | 399 | 75.3 | – |
| CC1(C)C=Cc2c(ccc(C(=O)/C=C/c3ccccn3)c2O)O1 | 2 | 99.9 | 20.5 | 10.2 | – |
| CC1(C)C=Cc2c(ccc(C(=O)/C=C/c3cc(C=O)ccc3O)c2O)O1 | > 20 | 94.5 | – | – | – |
| CCN(CC)CCOc1ccc(/C=C/C(=O)c2ccc3c(c2O)C=CC(C)(C)O3)cc1 | 14.9 | 100 | 341 | 22.9 | – |
| CC(C)=CCC/C(C)=C/COc1ccc(C(=O)/C=C/c2ccc(OCCN3CCCC3)cc2)cc1 | – | 100 | – | – | – |
| CC1(C)C=Cc2c(ccc(C(=O)/C=C/c3ccc(Cl)c(Cl)c3)c2O)O1 | 13.9 | 99.9 | 142 | 10.2 | – |
| CC1(C)C=Cc2c(ccc(C(=O)/C=C/c3cc4ccccc4nc3Cl)c2O)O1 | 12.1 | 100 | 257 | 21.2 | – |
| sodium stibogluconate | – | – | – | – | Ratio CC50/IC50 (Vero): > 8; inhibition (Leishmania donovani [7]): 89.5% |
| CC1(C)C=Cc2c(ccc(C(=O)/C=C/c3cccnc3)c2O)O1 | 22.2 | 100 | 8.6 | 0.4 | – |
| CC1(C)C=Cc2c(ccc(C(=O)/C=C/c3ccc4ccoc4c3)c2O)O1 | > 20 | 91.2 | – | – | – |
| CCOc1ccc(/C=C/C(=O)c2ccc3c(c2O)C=CC(C)(C)O3)cc1 | 5.1 | 88.9 | 215 | 42.1 | – |
| CC(C)=CCOc1ccc(C(=O)/C=C/c2ccc(N(C)C)cc2)cc1 | 4.1 | 84.2 | > 400 | >97.6 | – |
| CC1(C)C=Cc2c(ccc(C(=O)/C=C/c3ccc(C#N)cc3)c2O)O1 | 8.2 | 99.6 | 80.2 | 9.8 | – |
| CC1(C)C=Cc2c(ccc(C(=O)/C=C/c3ccc(OCCN4CCCCC4)cc3)c2OCCN2CCCCC2)O1 | 2.8 | 100 | 86.5 | 30.9 | – |
| CN(C)c1ccc(/C=C/C(=O)c2ccc(OCCN3CCCCC3)cc2)cc1 | 9.3 | 99.9 | 251 | 27 | – |
| COc1ccc(/C=C/C(=O)c2ccc(OC/C=C(\C)CCC=C(C)C)cc2)cc1 | 3.1 | 93 | 146 | 47.2 | inhibition in vivo at 100 mg/kg (Leishmania donovani [8]): 75.9%; inhibition in vivo at 50 mg/kg (Leishmania donovani [9]): 83.3% |
| CC1(C)C=Cc2c(ccc(C(=O)/C=C/c3ccc(O)cc3)c2O)O1 | > 20 | 70.2 | – | – | – |
| CCOc1ccc(/C=C/C(=O)c2ccc(OCCN3CCCCC3)cc2)cc1 | > 20 | 99.9 | – | – | – |

Second part, led by results:

| IC50 (Leishmania donovani [3]) [µM] | Compound | inhibition at 25 µM (Leishmania donovani [1]) [%] | CC50 at 72 h [2] [µM] | Ratio CC50/IC50 [4] | other results |
| --- | --- | --- | --- | --- | --- |
| 2.5 | CC1(C)C=Cc2c(ccc(C(=O)/C=C/c3ccc(OCCN4CCCC4)cc3)c2OCCN2CCCC2)O1 | 99.9 | 258 | 103.2 | – |
| > 20 | CC(C)=CCC/C(C)=C/CC/C(C)=C/COc1ccc(C(=O)/C=C/c2ccc(N(C)C)cc2)cc1 | 76.1 | – | – | – |
| 2 | CCN(CC)CCOc1ccc(/C=C/C(=O)c2ccc3c(c2OCCN(CC)CC)C=CC(C)(C)O3)cc1 | 100 | 325 | 162.5 | inhibition in vivo at 50 mg/kg (Leishmania donovani [6]): 48.5% |
| > 20 | CC1(C)C=Cc2c(ccc(C(=O)/C=C/c3ccc(OCCN4CCCC4)cc3)c2O)O1 | 100 | – | – | – |
| 6.1 | CC(=O)Nc1ccc(/C=C/C(=O)c2ccc3c(c2O)C=CC(C)(C)O3)cc1 | 98.7 | 278 | 45.6 | – |
| > 20 | CC1(C)C=Cc2c(ccc(C(=O)/C=C/c3ccc(Br)cc3)c2O)O1 | 100 | – | – | – |
| 16.7 | CC1(C)C=Cc2c(ccc(C(=O)/C=C/c3ccc(F)cc3)c2O)O1 | 99 | 158 | 9.5 | – |
| > 20 | O=C(/C=C/c1ccc(OCCN2CCCCC2)cc1)c1ccc(OCCN2CCCCC2)cc1 | 99.9 | – | – | – |
| 9.3 | CC(C)=CCC/C(C)=C/COc1ccc(C(=O)/C=C/c2ccc(O)cc2)cc1 | 95.2 | 12.9 | 1.4 | – |
| 11.9 | COc1ccc(/C=C/C(=O)c2ccc3c(c2O)C=CC(C)(C)O3)cc1OC | 98.2 | 267 | 22.4 | – |
| 17 | CC1(C)C=Cc2c(ccc(C(=O)/C=C/c3ccc(F)c(F)c3)c2O)O1 | 99.9 | 146 | 8.6 | – |
| 19.8 | CN(C)c1ccc(/C=C/C(=O)c2ccc3c(c2O)C=CC(C)(C)O3)cc1 | 97.1 | > 400 | >20.2 | – |
| 9.7 | CC1(C)C=Cc2c(ccc(C(=O)/C=C/c3ccc(Cl)cc3Cl)c2O)O1 | 99.9 | 131 | 13.5 | – |
